Data as given in ChEMBL document CHEMBL1124358, “Synthesis and pharmacological evaluation of CNS activities of [1,2,3]triazolo[4,5-b][1,5]-, imidazolo[4,5-b][1,5]-, and pyrido[2,3-b][1,5]benzodiazepines. 10-Piperazinyl-4H-1,2,3-triazolo[4,5-b][1,5]benzodiazepines with neuroleptic activity” (J Med Chem, 1989).

Key:
Rattus norvegicus [1] = assay: Effective dose against muscular incoordination in rats determined by rotarod test when administered peroral; assay type: functional
Summary of the method: (§1)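 Male Olac Wistar rats (140–150 g), fed and watered ad libitum, in groups of five, dosed orally (water solution or 0.5% carboxymethylcellulose suspension). Tested at 1 and 2 h on a horizontal rod rotating at 2 rpm, 32 mm diameter, with a 30 s cutoff.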

Rattus norvegicus [2] = species on record: Rattus norvegicus; assay: Inhibition of conditioned avoidance response in rats, peroral dose; assay type: functional
[3] = target: Muscarinic acetylcholine receptor; assay: Inhibitory activity against muscarinic cholinergic receptors in male olac rat brain, using [3H]QNB as the radioligand
Mus musculus [4] = assay: Effective dose required to produce hypothermia in mouse when administered peroral; assay type: functional
Summary of the method: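 Rectal temperature recorded in groups of three CFW mice (21–23 g) at 0.25, 2.5 and 5.0 h after oral compound (water or 0.5% carboxymethylcellulose). Changes in group mean temperature from the initial mean were summed over the three times. Hypothermia was taken as a summed mean fall >4 °C.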

D(2) dopamine receptor [5] = target: T1, D(2) dopamine receptor (Bos taurus, UniProt P20288); assay: Inhibitory activity against dopamine receptor D2 in calf caudate tissue using [3H]spiperone
Mus musculus [6] = assay: Effective dose required to evoke catalepsy in mouse when administered perorally; assay type: functional
Summary of the method: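 CFW mice (21–23 g), groups of three, oral dosing in water or 0.5% carboxymethylcellulose. Scored at 0.25, 2.5 and 5.0 h for holding one hind limb on a 2 cm rubber bung and staying on a vertical grid. EDmin is the dose below which no catalepsy occurred at any time.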

D(2) dopamine receptor [7] = target: T1, D(2) dopamine receptor; assay: Inhibitory activity against Dopamine receptor D2 in calf caudate tissue, using [3H]spiperone as the radioligand
[8] = target: Muscarinic acetylcholine receptor; assay: Inhibitory activity against Muscarinic acetylcholine receptor in male olac rat brain, using [3H]-QNB as the radioligand
Rattus norvegicus [9] = assay: Effective dose against muscular incoordination in rats determined by rotarod test when administered perorally; assay type: functional; summary of the method: as §1
D(2) dopamine receptor [10] = target: T1, D(2) dopamine receptor; assay: Inhibitory activity Dopamine receptor D2 in calf caudate tissue, using [3H]spiperone as the radioligand
Rattus norvegicus [11] = assay: Effective dose against muscular in coordination in rats determined by rotarod test when administered peroral; assay type: functional
Summary of the method: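 Male Olac Wistar rats (140–150 g), fed and watered ad libitum, groups of five; compound in distilled water or 0.5% carboxymethylcellulose given orally. Tested at 1 and 2 h on horizontal rod rotating at 2 rpm (32 mm diameter), time on rod recorded up to 30 s.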

T1 sequence (P20288 whole entry): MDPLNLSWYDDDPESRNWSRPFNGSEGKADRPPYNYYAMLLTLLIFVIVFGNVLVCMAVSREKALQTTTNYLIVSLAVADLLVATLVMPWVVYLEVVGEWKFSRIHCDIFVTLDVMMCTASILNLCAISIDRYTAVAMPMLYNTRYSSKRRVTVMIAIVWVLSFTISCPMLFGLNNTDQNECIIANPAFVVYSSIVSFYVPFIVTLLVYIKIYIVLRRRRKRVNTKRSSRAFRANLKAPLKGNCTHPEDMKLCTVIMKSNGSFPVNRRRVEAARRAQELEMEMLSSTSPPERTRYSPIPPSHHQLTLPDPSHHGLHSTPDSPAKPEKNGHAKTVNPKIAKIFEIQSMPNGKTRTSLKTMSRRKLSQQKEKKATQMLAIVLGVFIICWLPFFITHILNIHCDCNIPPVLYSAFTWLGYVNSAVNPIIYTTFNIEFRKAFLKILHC

| SMILES | IC50 [3] [µM] | IC50 (D(2) dopamine receptor [5]) [µM] | IC50 (D(2) dopamine receptor [7]) [µM] | IC50 [8] [µM] | IC50 (D(2) dopamine receptor [10]) [µM] | EDmin (Rattus norvegicus [1]) [mg/kg] | EDmin (Rattus norvegicus [2]) [mg/kg] | EDmin (Mus musculus [4]) [mg/kg] | EDmin (Mus musculus [6]) [mg/kg] | EDmin (Rattus norvegicus [9]) [mg/kg] | EDmin (Rattus norvegicus [11]) [mg/kg] |
| --- | --- | --- | --- | --- | --- | --- | --- | --- | --- | --- | --- |
| CN1CCN(C2=Nc3cc(F)ccc3Nc3c2ncn3C2CCCCC2)CC1 | > 100 | > 10 |  |  |  | >50 | >50 | 200 | >400 |  |  |
| Cc1nc2c(n1C)C(N1CCN(C)CC1)=Nc1cc(F)ccc1N2 | > 1 | > 10 |  |  |  | >50 | >50 | 50 | >200 |  |  |
| CN1CCN(C2=Nc3ccccc3Nc3c2nnn3C)CC1 |  |  | > 10 |  |  |  | >50 |  |  |  |  |
| CCn1cnc2c1Nc1ccc(F)cc1N=C2N1CCN(C)CC1 | 61 | > 10 |  |  |  | >50 | >50 | >200 | >200 |  |  |
| CN1CCN(C2=Nc3ccccc3Nc3ncccc32)CC1 |  |  | > 10 |  |  |  |  | 100 |  |  |  |
| CN1CCN(C2=Nc3cc(Cl)c(Cl)cc3Nc3ncccc32)CC1 |  |  | 9.2 |  |  |  |  | 100 | 50 |  |  |
| CN1CCN(C2=Nc3cc(Cl)ccc3Nc3ccccc32)CC1 [CLOZAPINE] |  |  |  |  |  |  | 30 | 50 | 100 |  | 40 |
| Cc1cc2c(s1)Nc1ccc(F)cc1N=C2N1CCN(C)CC1 [FLUMEZAPINE] | 0.08 |  |  |  |  | 10 | 5 | 1.6 | 6.25 |  |  |

More lines, main results first:

| IC50 [3] [µM] | IC50 (D(2) dopamine receptor [5]) [µM] | IC50 (D(2) dopamine receptor [7]) [µM] | IC50 [8] [µM] | IC50 (D(2) dopamine receptor [10]) [µM] | SMILES | EDmin (Rattus norvegicus [1]) [mg/kg] | EDmin (Rattus norvegicus [2]) [mg/kg] | EDmin (Mus musculus [4]) [mg/kg] | EDmin (Mus musculus [6]) [mg/kg] | EDmin (Rattus norvegicus [9]) [mg/kg] | EDmin (Rattus norvegicus [11]) [mg/kg] |
| --- | --- | --- | --- | --- | --- | --- | --- | --- | --- | --- | --- |
|  |  | 0.84 | > 1 |  | CN1CCN(C2=Nc3cc(F)ccc3Nc3nn(C)nc32)CC1 |  | 5 | 12.5 | 25 | 20 |  |
|  |  | 2.3 | > 1 |  | CN1CCN(C2=Nc3cc(Cl)c(Cl)cc3Nc3nn(C)nc32)CC1 | >50 | >20 | 50 | 100 |  |  |
|  |  |  | 4 | 0.3 | CN1CCN(C2=Nc3cc(Br)ccc3Nc3nn(C)nc32)CC1 | 5 | 5 | 12.5 | 12.5 |  |  |
| > 1 | 0.18 |  |  |  | CCn1nc2c(n1)C(N1CCN(C)CC1)=Nc1cc(F)ccc1N2 | 10 | 5 | 12.5 | 12.5 |  |  |
|  |  | 1.1 | > 1 |  | CN1CCN(C2=Nc3cc(C(F)(F)F)ccc3Nc3nn(C)nc32)CC1 | 25 | >25 | 50 | 50 |  |  |
| 122 | > 100 |  |  |  | CN1CCN(C2=Nc3cc(F)ccc3Nc3c2ncn3C)CC1 | >50 | >50 | >400 | >400 |  |  |
| > 1 | 1.42 |  |  |  | CN1CCN(C2=Nc3ccccc3Nc3nn(C)nc32)CC1 |  | 5 | 25 | 25 | >50 |  |
|  |  | 0.21 | 2.6 |  | CN1CCN(C2=Nc3cc(Cl)ccc3Nc3nn(C)nc32)CC1 | >10 | 4 | 6 | 12.5 |  |  |
| > 1 | > 10 |  |  |  | CN1CCN(C2=Nc3cc(F)ccc3Nc3ncn(C)c32)CC1 | 40 | >20 | 25 | 100 |  |  |
| 2.4 | 0.067 |  |  |  | CCn1nc2c(n1)C(N1CCN(C)CC1)=Nc1cc(Cl)ccc1N2 | >5 | 5 | 12.5 | 12.5 |  |  |
